SUMO1 PPI mod: SUMO1-SIM interaction modulation; actives 0.33% (n = 360,000); inhibition, % at 20 µM; SUMO1 binding to a labelled peptide, TR-FRET, 1 h; P63165; in the data active = inhibition above about 37%
Scp1 inh: inhibitors of human Scp-1 phosphatase; Q9GZU7; Recombinant Scp1, phosphopeptide, malachite green phosphate absorbance; inhibition, % at 20 µM; actives 0.88% (n = 340,000); AID 493091;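 active = inhibition above about 50% at 20 µM, limit read from the data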;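 also: plate controls were DMSO wells with enzyme for no effect and wells lacking enzyme for full effect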
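System: SCP-1 catalytic domain; Reagent: Phospho 17-mer peptide substrate; Doses: one concentration, 20 µM, with 1.0% DMSO; Incubation: 45 min room-temperature reaction, 5 min colour, 30 min stabiliser; Signal: Phosphate-binding colour reagent, absorbance read at 630 nm.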
STEP block: STEP (human) phosphatase inhibition; actives 0.25% (n = 360,000); recombinant STEP, OMFP fluorogenic substrate, fluorescence; AID 588621; inhibition, % at 20 µM;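 active = inhibition at 20 µM, scaled per plate between control wells, above about 37%, limit read from the data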;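 also: 0% = DMSO with enzyme and substrate and 100% = substrate only without enzyme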
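Test system: STEP tyrosine phosphatase / Reagent: OMFP at 25 µM / Doses: 20 µM, 1% DMSO / Read-out: percent inhibition scaled to no-enzyme and uninhibited-enzyme controls, plate-pattern corrected / Detection: FITC-channel fluorescence of OMFP product / Medium: Bis-Tris buffer pH 6.0, 2.5 mM DTT, 0.005% Tween 20 / Schedule: 20 min at room temperature, dark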
LMPTP block: blocks human LMPTP phosphatase; P24666; recombinant LMPTP-A, OMFP fluorogenic substrate, fluorescence intensity; inhibition, % at 20 µM; actives 0.22% (n = 360,000); AID 651560;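 active = compounds that cut the enzyme signal by at least half of the control window in the single-dose screen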;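 also: plate controls were DMSO wells with enzyme plus substrate for no effect and substrate without enzyme for full effect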
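material = LMPTP-A | quantity = 0.625 nM enzyme | reagent = OMFP substrate, 400 µM final | buffer or medium = Bis-Tris pH 6.0, DTT, detergent | detection = endpoint fluorescence intensity from OMFP dephosphorylation | dosing = single 20 µM dose | read-out basis = % inhibition relative to no-enzyme and uninhibited control wells | control set = no-enzyme and uninhibited controls | timing = 50 min at room temperature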
GRK2 inh: inhibitors of human GRK2 displacing RNA aptamer; P25098; bead flow cytometry, FAM-aptamer displacement from GRK2; inhibition of aptamer binding, % at 10 µM; actives 0.59% (n = 330,000);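 active = inhibition of aptamer binding above 40%, roughly 3 SD of noise, on plates passing a quality check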;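 also: median bead fluorescence of bound FAM aptamer so fluorescent compounds give negative values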
DNMT1 block: inhibitors of human DNMT1. actives 0.83% (n = 360,000). AID 588458. inhibition (reported as % activation of signal), % at 10 µM. DNMT1 molecular beacon, Hinp1I cleavage, fluorescence. P26358; in the data active = inhibition above about 50%
Target sequence (P26358 504-1616 limits assumed): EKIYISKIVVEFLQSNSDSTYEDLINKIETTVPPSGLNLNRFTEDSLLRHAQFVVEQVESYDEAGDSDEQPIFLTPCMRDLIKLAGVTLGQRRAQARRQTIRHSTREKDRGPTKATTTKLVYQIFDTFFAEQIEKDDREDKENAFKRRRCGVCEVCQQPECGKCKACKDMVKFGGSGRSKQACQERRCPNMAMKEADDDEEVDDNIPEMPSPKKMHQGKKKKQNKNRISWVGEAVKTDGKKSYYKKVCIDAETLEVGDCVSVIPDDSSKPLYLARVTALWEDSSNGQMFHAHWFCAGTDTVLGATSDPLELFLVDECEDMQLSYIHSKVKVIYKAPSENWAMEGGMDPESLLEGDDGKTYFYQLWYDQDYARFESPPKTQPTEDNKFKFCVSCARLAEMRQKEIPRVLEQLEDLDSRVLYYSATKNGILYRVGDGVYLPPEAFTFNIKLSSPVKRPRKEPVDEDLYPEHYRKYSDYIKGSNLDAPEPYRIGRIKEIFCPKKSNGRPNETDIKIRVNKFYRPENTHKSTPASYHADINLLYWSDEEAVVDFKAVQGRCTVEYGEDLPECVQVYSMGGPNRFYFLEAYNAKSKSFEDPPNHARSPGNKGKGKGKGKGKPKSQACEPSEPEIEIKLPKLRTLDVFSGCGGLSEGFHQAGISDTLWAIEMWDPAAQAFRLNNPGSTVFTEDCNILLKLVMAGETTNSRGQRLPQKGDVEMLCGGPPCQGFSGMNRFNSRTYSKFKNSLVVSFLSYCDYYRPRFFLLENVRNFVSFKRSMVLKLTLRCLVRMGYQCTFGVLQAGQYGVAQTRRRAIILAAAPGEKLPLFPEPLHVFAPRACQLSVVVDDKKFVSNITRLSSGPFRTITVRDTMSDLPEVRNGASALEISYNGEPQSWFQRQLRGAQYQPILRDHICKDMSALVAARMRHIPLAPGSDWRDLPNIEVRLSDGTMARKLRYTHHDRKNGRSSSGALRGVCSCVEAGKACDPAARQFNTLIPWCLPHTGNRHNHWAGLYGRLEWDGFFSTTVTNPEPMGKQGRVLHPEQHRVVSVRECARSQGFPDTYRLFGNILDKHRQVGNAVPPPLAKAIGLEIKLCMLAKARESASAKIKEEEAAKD
GRK2 inh confirm: human GRK2 inhibition confirmation, cherry pick 1. actives 4% (n = 2,000). shares compounds with GRK2 inh. aptamer displacement, % at 10 µM. AID 504451. bead-bound GRK2, FAM-aptamer displacement, flow cytometry;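 active = aptamer displacement above 40%, near three times the noise of non-fluorescent compounds, on plates passing quality checks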;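 also: negative values mostly reflect intrinsic compound fluorescence rather than true enhancement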
FAM quench CP1: counter-screen for GRK2 aptamer inhibitors: fluorescent aptamer quenchers; Carboxyfluorescein RNA aptamer on beads, flow cytometry quenching; active compounds read low; 2,000 tested, under 10 active; fluorescence response (% of DMSO), % at 10 µM; shares compounds with GRK2 inh;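 active = compounds that quench the bead-bound fluorescent RNA probe, cutting fluorescence to under half of the solvent control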;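 also: counterscreen run without GRK2 so only probe quenching by compound is measured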
GRK2 CP2: human GRK2 inhibition confirmation, cherry pick 2; inhibition of aptamer binding, % at 10 µM; shares compounds with GRK2 inh; AID 504782; bead-bound GRK2, FAM-aptamer displacement, flow cytometry; 360 tested, under 10 active;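 active = inhibition of aptamer binding above 40%, about triple the noise seen with nonglowing compounds, on plates passing quality control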;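 also: negative values mostly come from compounds that fluoresce themselves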
FAM quench SP: aptamer fluorescence quenching in GRK2 counter-screen | shares compounds with GRK2 inh | carboxyfluorescein RNA aptamer beads, flow cytometry quenching; active compounds read low | fluorescence response vs DMSO, % at 10 µM | 360 tested, under 10 active;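 active = response vs DMSO under 50%, meaning signal dropped by over half, treated as fluorescence quencher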;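 also: labelled aptamer on streptavidin beads without GRK2 as a quench counter-screen; 100% = bead fluorescence of DMSO wells and lower means quenching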
* = called active by the depositor; i = inactive; u = inconclusive; x = no result shown. Shown are actives, neighbours in structure and some others; about 2.2% of the full set was active somewhere.

SMILES	SUMO1 PPI mod	Scp1 inh	STEP block	LMPTP block	GRK2 inh	DNMT1 block	GRK2 inh confirm	FAM quench CP1	others
Cc1ccc(-n2nnc3c(=O)n(CC(=O)c4ccccc4)cnc32)cc1	-1	-5	2	13	1	8	x	x
O=C(c1c(F)cccc1Cl)N(Cc1ccco1)C1CCS(=O)(=O)C1 (stereo unspecified)	6	x	1	-1	x	1	x	x
Oc1ccc(C(=Nc2ccccc2)c2ccccc2)c(O)c1	-3	-8	-2	0	x	-1	x	x
C[C@H]1CCC2[C@](C)(CO)[C@@H](O)CC[C@]2(C)[C@@]12CCC(CO)(CCO)O2 (stereo partly specified)	1	-6	0	-1	44*	-1	x	x	GRK2 CP2=14;FAM quench SP=102
O=C(COC(=O)/C=C/c1cccc(F)c1)Nc1ncccn1	3	38	0	-1	45*	14	31	100
COCCCN(C(=O)c1cc2c(s1)CCC2)c1c(N)n(Cc2ccccc2)c(=O)[nH]c1=O	-1	7	-2	3	1	10	x	x
CN1CCCC(CC2Oc3ccccc3Sc3ccccc32)C1 (stereo unspecified)	7	-2	0	-1	44*	-5	x	x	GRK2 CP2=-9;FAM quench SP=101
COc1ccccc1-c1cc(C(F)(F)F)nc(S(=O)(=O)CCCC(=O)NCc2ccc(F)cc2)n1	0	-3	-6	1	48*	6	0	98	GRK2 CP2=-2;FAM quench SP=101
Cc1cccc(NC(=O)CCC(=O)N/N=C/c2ccc(O)cc2O)c1	18	-9	1	-1	56*	0	2	105
Cc1ccc(N2NC(=O)/C(=C/c3ccc(-c4ccc(Cl)c(C(=O)O)c4)o3)C2=O)cc1C	-3	22	8	2	0	13	x	x
Cc1nnc(NC(=O)CCS(=O)(=O)Cc2ccccc2)s1	-4	-4	5	0	0	2	x	x
CC(=O)Nc1ccc2c(c1)nc(CCNC(=O)c1ccccc1)n2C	-2	-8	-1	-2	57*	5	-1	99
O=C1c2ccccc2C(c2nnnn2-c2ccc3c(c2)OCCO3)N1Cc1cccc(F)c1 (stereo unspecified)	4	x	x	0	x	x	x	x
Cc1nnc(NC(=O)CSc2nnc(-c3ccco3)n2C(C)C)s1	0	-5	0	0	0	0	x	x
Cc1ccc(S(=O)(=O)N2CCOCC2)cc1NC(=O)COC(=O)c1ccc2c(c1)OCO2	-4	-1	0	1	100*	0	4	67
CC(=O)c1ccc(OCCCC(=O)Nc2cccc(S(=O)(=O)N3CCCCC3)c2)cc1	-1	-13	-1	1	0	-3	-1	98
Cc1c(CCC(=O)NCC(=O)NCC(=O)O)c(=O)oc2cc3oc4c(c3cc12)CCCC4	7	1	0	1	0	1	x	x
O=C(N/N=C/c1ccc([N+](=O)[O-])o1)C1CC1	-17	45	6	2	83*	36	23	99
CC(=O)c1ccc(NC(=O)CSc2nnc(NC(=O)c3ccco3)s2)cc1	6	-10	-1	2	46*	-1	x	x	GRK2 CP2=-17;FAM quench SP=99
CN(C)CCCn1c(SCc2c(Cl)cccc2Cl)nnc1-c1ccncc1	-1	-5	-1	-4	44*	1	x	x	GRK2 CP2=2;FAM quench SP=99
O=C(NC1CCCCC1)c1c2c(nc3ccccc13)CCC2	-5	17	-1	1	2	25	x	x	GRK2 CP2=-1;FAM quench SP=100
CCOc1cc(N2CCOCC2)c(OCC)cc1NC(=O)c1cccc(S(=O)(=O)N2CCOCC2)c1	6	7	2	-1	30	5	1	97
COC(=O)[C@@H]1C(c2c(OC)cc(OC)cc2OC)=NO[C@H]1C(=O)OC	3	-5	-1	-1	0	8	x	x	GRK2 CP2=-2;FAM quench SP=99
Cc1cc(C)cc(NC(=O)COC(=O)c2ccc3c(c2)OCCO3)c1	-11	-5	-2	0	100*	-3	-3	102
O=C(CC1SC(N2CCCCC2)=NC1=O)Nc1cccc(C(=O)NCc2ccccc2)c1 (stereo unspecified)	-1	-15	2	-1	3	1	-1	99
SMILES	SUMO1 PPI mod	Scp1 inh	STEP block	LMPTP block	GRK2 inh	DNMT1 block	GRK2 inh confirm	FAM quench CP1	others
CC(=O)c1ccc2c(c1)C1C=CCC1C(c1ccncc1)N2 (stereo unspecified)	21	3	2	1	2	-35	x	x
CC(O)c1cccc(NC(=O)C2CCCCC2)c1 (stereo unspecified)	1	-4	-1	-2	53*	-2	0	102
CCN(CC)C(=O)c1cccc(-c2csc(C(C)(O)c3ccncc3)n2)c1 (stereo unspecified)	1	x	0	30	x	7	x	x
Cn1cc(Cc2ccc(C(=O)N3CCOCC3)cn2)c2ccccc21	-5	x	-1	1	x	3	x	x
CC(=O)c1cccc(NC(=O)CCS(=O)(=O)c2cccc3nonc23)c1	-30	2	3	-1	2	-2	x	x	GRK2 CP2=-21;FAM quench SP=110
COc1ccc(NC(=O)Nc2ccccc2OC)cc1	0	-4	1	0	2	-2	x	x
Oc1ccc(Cl)c(CN2CCN(c3ncc(Cc4ccccc4)cn3)CC2)c1	5	x	x	1	x	x	x	x
CN(C)CCC1(c2ccccc2)CCN(C)C1=O (stereo unspecified)	1	x	-2	-4	x	-6	x	x
Cc1cc(C)c2nc(-c3ccccn3)cc(C(=O)Nc3ccc(S(=O)(=O)Nc4cc(C)on4)cc3)c2c1	6	7	4	3	0	34	-4	95
Oc1ccc(C[C@H]2CNCCN2CCc2cc(C(F)(F)F)cc(C(F)(F)F)c2)cc1	-11	2	1	-3	44*	0	x	x	GRK2 CP2=15;FAM quench SP=101
CCOC(=O)c1ccc(N2C(=O)C3CCCN3C2=S)cc1 (stereo unspecified)	3	-5	0	-2	42*	4	x	x	GRK2 CP2=-2;FAM quench SP=103
CCOC(=O)Nc1ccc2c(c1)nc(CN1CCN(C(C)=O)CC1)n2C	-1	-5	0	0	68*	-1	0	104
CN(C)S(=O)(=O)c1ccc(Nc2nc(C3CC3)nc3c2nnn3Cc2ccccc2Cl)cc1	0	-8	-1	3	77*	-15	x	x	GRK2 CP2=-30;FAM quench SP=u

Bioassay records deposited in PubChem by several laboratories.
